In ChEMBL document CHEMBL4354845, “Discovery and Structure-Activity Relationships of Nociceptin Receptor Partial Agonists That Afford Symptom Ablation in Parkinson's Disease Models” (J Med Chem, 2020):
The source made the active and inactive calls. The calls are words filed in the database; no cut-off is given here.

How the values were obtained:
[1] = Stability in mouse liver microsomes assessed as half life at 1 uM incubated for 60 mins by LC-MS/MS analysis; type: ADME, Microsome
Summary of the method: (§1)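 Compound at 1 µM incubated at 37°C with liver microsomes in 100 mM potassium phosphate pH 7.4 and 5 mM MgCl2. Reaction started with 1 mM NADPH, sampled at 30, 45 and 60 min and quenched with acetonitrile/0.1% formic acid. Parent loss measured by LC-MS against t=0 with propranolol internal standard. Half-life from single-phase exponential fit, in duplicate.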

[2] = Apparent permeability across apical to basolateral side in dog MDCK-MDR1 cells by HPLC-MS/MS analysis; type: ADME, cell-based, Canis lupus familiaris
Summary of the method: (§2)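 MDR1-MDCK monolayers, bidirectional permeability (A→B and B→A), compound quantified by HPLC/MS/MS and expressed as Papp (10^-6 cm/s). Efflux ratio B–A/A–B. High BBB permeability taken as Papp A–B >3.0 with efflux ratio <3; efflux ratio >3 counted as high efflux.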

[3] = Cmax in Sprague-Dawley rat brain at 3 mg/kg, sc measured upto 8 hrs by LC-MS/MS analysis; type: ADME, organism-based; parameters: dose 3 mg/kg, route subcutaneous
Summary of the method: (§3)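 Male Sprague-Dawley rats (250–300 g) given a single s.c. dose of 3 mg/kg (2 mL/kg) as a 1.5 mg/ml solution in 5% dimethylacetamide/95% of 30% SBECD. Plasma (K2-EDTA) and brain collected at 0.5, 1, 2, 4 and 8 h. Brain homogenised 1:4 w/v in water. Terfenadine internal standard, positive-ion ESI LC-MS/MS. Noncompartmental analysis, linear trapezoidal AUC to 8 h. Brain values are total.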

[4] = Cmax in Sprague-Dawley rat plasma at 3 mg/kg, sc measured upto 8 hrs by LC-MS/MS analysis; type: ADME, organism-based; parameters: dose 3 mg/kg, route subcutaneous; summary of the method: as §3
Rattus norvegicus [5] = assay: Anti-parkinson's disease activity in 6-OHDA-induced hemi-lesioned Sprague-Dawley rat model of Parkinson's disease assessed as increase in time spent on rotarod at 0.01 to 1 mg/kg, ip administered for 3 days and measured after 20 mins of compound administration by rotarod test; type: functional, organism-based
Summary of the method: (§4)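 Rats received unilateral 6-OHDA (8 µg freebase) into the medial forebrain bundle and were enrolled if they made >7 ipsilateral turns/min after D-amphetamine 5 mg/kg i.p. They were trained to reproducible performance, then given acute i.p. doses or vehicle (saline + 5% Tween 80, 1% DMSO) with 3-day washouts. Contralateral paw scored at 20 and 90 min in bar and drag tests. Rotarod started at 5 rpm, rising 5 rpm/180 s, expressed as % of control. Analysis by two-way ANOVA with Bonferroni.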

Rattus norvegicus [6] = assay: Anti-parkinson's disease activity in Sprague-Dawley rat model of L-DOPA-induced dyskinesia at 0.01 to 1 mg/kg, ip administered for 3 days; type: functional, organism-based
[7] = Apparent permeability across basolateral to apical side in human Caco2 cells by HPLC-MS/MS analysis; type: ADME, cell-based; settings: Caco-2
Summary of the method: (§5)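 Caco-2 monolayers, two-way permeability (apical→basolateral and basolateral→apical), compound monitored by HPLC/MS/MS and reported as Papp (10^-6 cm/s). Papp >1.0x10^-6 cm/s with efflux ratio <3 classed as high permeability/no efflux.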

[8] = Half life in Sprague-Dawley rat brain at 3 mg/kg, sc measured upto 8 hrs by LC-MS/MS analysis; type: ADME, organism-based; summary of the method: as §3
Rattus norvegicus [9] = assay: Anti-parkinson's disease activity in Sprague-Dawley rat model of L-DOPA-induced dyskinesia at 0.1 to 3 mg/kg, ip administered for 3 days; type: functional, organism-based
[10] = Tmax in Sprague-Dawley rat plasma at 3 mg/kg, sc measured upto 8 hrs by LC-MS/MS analysis; type: ADME, organism-based; summary of the method: as §3
[11] = AUClast in Sprague-Dawley rat brain at 3 mg/kg, sc measured upto 8 hrs by LC-MS/MS analysis; type: ADME, organism-based; parameters: time < 8 hr, dose 3 mg/kg, route subcutaneous; summary of the method: as §3
Rattus norvegicus [12] = assay: Anti-parkinson's disease activity in 6-OHDA-induced hemi-lesioned Sprague-Dawley rat model of Parkinson's disease assessed as reduction in immobility time at 0.01 to 1 mg/kg, ip administered for 3 days and measured after 20 mins of compound administration by bar test; type: functional, organism-based; summary of the method: as §4
[13] = Half life in Sprague-Dawley rat plasma at 3 mg/kg, sc measured upto 8 hrs by LC-MS/MS analysis; type: ADME, organism-based; summary of the method: as §3
[14] = Tmax in Sprague-Dawley rat brain at 3 mg/kg, sc measured upto 8 hrs by LC-MS/MS analysis; type: ADME, organism-based; summary of the method: as §3
[15] = Apparent permeability across apical to basolateral side in human Caco2 cells by HPLC-MS/MS analysis; type: ADME, cell-based; settings: Caco-2; summary of the method: as §5
[16] = AUClast in Sprague-Dawley rat plasma at 3 mg/kg, sc measured upto 8 hrs by LC-MS/MS analysis; type: ADME, organism-based; parameters: dose 3 mg/kg, time < 8 hr, route subcutaneous; summary of the method: as §3
[17] = Apparent permeability across basolateral to apical side in dog MDCK-MDR1 cells by HPLC-MS/MS analysis; type: ADME, cell-based, Canis lupus familiaris; summary of the method: as §2
Rattus norvegicus [18] = assay: Anti-parkinson's disease activity in 6-OHDA-induced hemi-lesioned Sprague-Dawley rat model of Parkinson's disease assessed as increase in stepping activity at 0.01 to 1 mg/kg, ip administered for 3 days and measured after 90 mins of compound administration by drag test; type: functional, organism-based; summary of the method: as §4
[19] = Stability in human liver microsomes assessed as half life at 1 uM incubated for 60 mins by LC-MS/MS analysis; type: ADME, Microsome; summary of the method: as §1
Rattus norvegicus [20] = assay: Anti-parkinson's disease activity in 6-OHDA-induced hemi-lesioned Sprague-Dawley rat model of Parkinson's disease assessed as increase in time spent on rotarod at 0.1 to 3 mg/kg, ip administered for 3 days and measured after 20 mins of compound administration by rotarod test; type: functional; summary of the method: as §4
[21] = Stability in rat liver microsomes assessed as half life at 1 uM incubated for 60 mins by LC-MS/MS analysis; type: ADME, Microsome; summary of the method: as §1
Rattus norvegicus [22] = assay: Anti-parkinson's disease activity in 6-OHDA-induced hemi-lesioned Sprague-Dawley rat model of Parkinson's disease assessed as increase in stepping activity at 0.1 to 3 mg/kg, ip administered for 3 days and measured after 90 mins of compound administration by drag test; type: functional, organism-based; summary of the method: as §4
Rattus norvegicus [23] = assay: Anti-parkinson's disease activity in 6-OHDA-induced hemi-lesioned Sprague-Dawley rat model of Parkinson's disease assessed as reduction in immobility time at 0.1 to 3 mg/kg, ip administered for 3 days and measured after 20 mins of compound administration by bar test; type: functional; parameters: scale not given: the % may be the effect or the level left; summary of the method: as §4

| SMILES | half-life at 1 µM [1] [h] | Papp A→B [2] [×10⁻⁶ cm/s] | Cmax [3] [nM] | Cmax [4] [nM] | Activity (Rattus norvegicus [5]) | Activity (Rattus norvegicus [6]) | Papp B→A [7] [×10⁻⁶ cm/s] | half-life [8] [h] | Activity (Rattus norvegicus [9]) | Tmax [10] [h] | AUC(0-t) at 8 h [11] [µM·h] | Activity (Rattus norvegicus [12]) | half-life [13] [h] | Tmax [14] [h] | Papp A→B [15] [×10⁻⁶ cm/s] | AUC(0-t) at 8 h [16] [µM·h] | Papp B→A [17] [×10⁻⁶ cm/s] | Activity (Rattus norvegicus [18]) | half-life at 1 µM [19] [h] | half-life at 1 µM [21] [h] | other results |
| --- | --- | --- | --- | --- | --- | --- | --- | --- | --- | --- | --- | --- | --- | --- | --- | --- | --- | --- | --- | --- | --- |
| CC(C)[C@H]1CC[C@@H](N2CCC(N3CCc4ccccc43)CC2)CC1 | 0.0467 | 26.8 | 3070 | 456 | Active | inactive | 25 | 2.71 | inactive | 0.5 | 6.7 | Active | 2.13 | 0.5 | 30 | 1.25 | 33.8 | Active |  |  |  |
| CC(C)[C@H]1CC[C@@H](N2CCC(n3cc(CCN)c4ccccc43)CC2)CC1.Cl.Cl | > 1 | 0.6 |  |  |  |  | 6.49 |  |  |  |  |  |  |  | 4.36 |  | 22.1 |  |  |  |  |
| CC(C)[C@H]1CC[C@@H](N2CCC(n3ccc4ccccc43)CC2)CC1 |  | 28.8 | 4170 | 626 |  | inactive | 19.1 | 2.43 | inactive | 1 | 10.1 |  | 2.19 | 0.5 | 24 | 1.96 | 15.2 |  | 0.0883 | 0.0967 | Activity (Rattus norvegicus [20]): 20%; Activity (Rattus norvegicus [22]): Active; Activity (Rattus norvegicus [23]): 25% |
| CC(C)[C@H]1CC[C@@H](N2CCC(n3cc(CN)c4ccccc43)CC2)CC1 |  | 0.34 | 956 | 529 | Active | inactive | 4.92 | 10.8 | inactive | 0.5 | 6.13 | Active | 2.61 | 4 | 4.64 | 1 | 14.4 | Active | > 1 | > 1 |  |
